Three compounds from paper PMC6300982 (Chemosphere, 2015) can be followed below.

Common to all, as to format: biochemical
For assay [1], the target named is T1, UGT1A3 (Homo sapiens, UniProt P35503).
T1 sequence (P35503 29-534): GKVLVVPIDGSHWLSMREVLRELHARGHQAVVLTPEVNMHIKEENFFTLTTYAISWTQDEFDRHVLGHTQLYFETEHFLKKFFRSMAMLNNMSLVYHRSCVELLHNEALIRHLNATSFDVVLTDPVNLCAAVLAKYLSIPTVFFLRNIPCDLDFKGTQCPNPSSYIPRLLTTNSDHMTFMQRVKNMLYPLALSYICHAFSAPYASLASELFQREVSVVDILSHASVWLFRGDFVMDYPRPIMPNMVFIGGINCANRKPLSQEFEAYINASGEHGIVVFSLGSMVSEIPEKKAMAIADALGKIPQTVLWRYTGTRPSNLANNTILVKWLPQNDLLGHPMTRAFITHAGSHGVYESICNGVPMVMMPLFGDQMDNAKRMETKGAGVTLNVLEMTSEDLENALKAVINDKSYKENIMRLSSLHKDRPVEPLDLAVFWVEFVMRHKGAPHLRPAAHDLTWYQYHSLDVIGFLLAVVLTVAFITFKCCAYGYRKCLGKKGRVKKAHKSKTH
Briefly: glucuronidation of 4-MU by recombinant enzyme, HPLC-UV.

For assay [2], the target named is T2, UGT1A9 (Homo sapiens, UniProt O60656).
T2 sequence (O60656 26-530): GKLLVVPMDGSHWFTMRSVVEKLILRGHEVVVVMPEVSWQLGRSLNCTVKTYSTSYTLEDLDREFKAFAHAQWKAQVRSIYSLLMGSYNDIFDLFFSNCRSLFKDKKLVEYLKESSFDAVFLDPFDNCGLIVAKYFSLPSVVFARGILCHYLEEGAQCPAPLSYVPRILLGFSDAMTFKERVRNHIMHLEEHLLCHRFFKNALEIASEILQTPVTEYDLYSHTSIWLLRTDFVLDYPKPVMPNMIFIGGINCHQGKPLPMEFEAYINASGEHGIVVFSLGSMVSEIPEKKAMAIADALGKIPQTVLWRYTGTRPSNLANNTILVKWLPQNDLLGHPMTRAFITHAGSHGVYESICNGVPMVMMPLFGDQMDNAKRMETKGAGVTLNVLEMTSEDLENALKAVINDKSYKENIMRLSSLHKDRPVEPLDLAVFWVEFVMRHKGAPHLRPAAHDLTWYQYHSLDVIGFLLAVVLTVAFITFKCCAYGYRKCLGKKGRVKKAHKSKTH
The assay is described as follows: single-concentration. As to conditions: read-out: % inhibition at 100 μM.

The target in assay [3] is T1, UGT1A3. The assay is described as follows: dose-dependent inhibition of 4-MU glucuronidation, HPLC-UV. The conditions noted are these: read-out: % inhibition at 100 μM.
The target of assay [4] is T3, UGT2B7 (Homo sapiens, UniProt P16662).
T3 sequence (P16662 24-529): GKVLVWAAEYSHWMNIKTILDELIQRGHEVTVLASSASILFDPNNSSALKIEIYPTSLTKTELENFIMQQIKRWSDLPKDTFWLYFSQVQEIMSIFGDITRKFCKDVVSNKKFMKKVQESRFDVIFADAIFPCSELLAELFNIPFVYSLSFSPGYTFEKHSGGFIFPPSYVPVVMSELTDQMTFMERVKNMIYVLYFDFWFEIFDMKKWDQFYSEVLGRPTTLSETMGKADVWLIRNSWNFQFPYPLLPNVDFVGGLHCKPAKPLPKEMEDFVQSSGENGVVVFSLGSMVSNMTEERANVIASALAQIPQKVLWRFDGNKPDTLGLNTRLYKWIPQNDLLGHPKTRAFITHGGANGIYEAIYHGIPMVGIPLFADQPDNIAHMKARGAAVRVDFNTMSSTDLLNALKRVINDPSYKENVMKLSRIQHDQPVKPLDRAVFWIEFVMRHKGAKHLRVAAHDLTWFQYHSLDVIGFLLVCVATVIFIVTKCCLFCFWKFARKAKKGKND
The assay is described as follows: single-concentration. As to conditions: read-out: % inhibition at 100 μM.

Assay [5] has as its target T1, UGT1A3. Briefly: inhibition kinetics of 4-MU glucuronidation by recombinant enzyme. The gist of the method: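 Insect-cell-expressed human UGT1A3 glucuronidating 4-MU across several substrate and test compound concentrations. Buffer: 5 mM UDPGA, 5 mM MgCl2, 50 mM Tris-HCl pH 7.4. 5 min preincubation, started with UDPGA, 37 °C. 4-MUG quantified by HPLC-UV at 316 nm against internal standard. Dixon and Lineweaver–Burk plots gave inhibition type; Ki from secondary plot of Lineweaver–Burk slopes versus inhibitor concentration.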

Assay [6] has as its target T4, UGT1A6 (Homo sapiens, UniProt P19224).
T4 sequence (P19224 27-532): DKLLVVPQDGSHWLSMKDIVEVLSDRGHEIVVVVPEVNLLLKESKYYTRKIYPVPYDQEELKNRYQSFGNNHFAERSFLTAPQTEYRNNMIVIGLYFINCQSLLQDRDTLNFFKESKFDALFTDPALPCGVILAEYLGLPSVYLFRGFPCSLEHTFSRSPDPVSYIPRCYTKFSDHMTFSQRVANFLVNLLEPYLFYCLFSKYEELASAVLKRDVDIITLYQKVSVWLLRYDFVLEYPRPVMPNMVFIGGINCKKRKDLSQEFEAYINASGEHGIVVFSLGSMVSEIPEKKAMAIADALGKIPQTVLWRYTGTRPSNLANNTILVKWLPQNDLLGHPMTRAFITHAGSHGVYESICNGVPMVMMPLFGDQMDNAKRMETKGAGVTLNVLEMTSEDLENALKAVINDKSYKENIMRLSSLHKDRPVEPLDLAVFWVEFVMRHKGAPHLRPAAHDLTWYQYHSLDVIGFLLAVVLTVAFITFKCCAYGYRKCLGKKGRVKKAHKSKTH
Briefly: single-concentration. The conditions noted are these: read-out: % inhibition at 100 μM.

Each structure is given as a SMILES string.

`Cc1cc(=O)oc2cc(O)ccc12` [4-MU, 4-Methylμmbelliferone]: the “glucuronidation of 4-MU by recombinant enzyme, HPLC-UV” value in assay [1] is recorded as “Determination of inhibition kinetics of DPhP towards UGT1A3-catalyzed glucuronidation of 4-MU”.

In the case of `CCCCCCCCOC(=O)c1ccccc1C(=O)OCCCCCCCC` [DNOP, di-n-octyl ortho-phthalate], the inhibition at 100 µM was 45.6% in assay [2], 41.8% in assay [3] and 48.8% in assay [4].

On to `O=C(Oc1ccccc1)c1ccccc1C(=O)Oc1ccccc1` [DPhP, diphenyl phthalate], for which the inhibition at 100 µM in assay [2] stood at 76.4%; in assay [6], 49.1%. Further, in assay [5], the Ki was determined as 890 nM.
